Laboratory results as given in ChEMBL document CHEMBL1138232, “Optimization of naphthalimide-imidazoacridone with potent antitumor activity leading to clinical candidate (HKH40A, RTA 502)” (J Med Chem, 2007).

Columns and labels:
U-251 = test: Antitumor activity against human U251 cells after 48 hrs; assay type: functional; settings: U-251, 48 h
Outline: (§1)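 NCI 60 human tumour cell line screen; 48 h continuous drug exposure. Compounds tested as tri(methanesulfonate) salts, soluble in water and dilute buffers. Dilute solutions are light-sensitive and adsorb to glass or quartz.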

Malme-3M = test: Antitumor activity against human MALME-3M cells after 48 hrs; assay type: functional
Outline: (§2)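 Tested in the NCI 60 human tumour cell line screen, with continuous drug exposure for 48 h. Values include LC50 derived from the screen.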

SK-MEL-5 = test: Antitumor activity against human SK-MEL-5 cells after 48 hrs; assay type: functional; settings: SK-MEL-5, 48 h; outline: as §2
[1] = Growth inhibition of human Hep3B cells after 5 days by MTT assay; assay type: functional, Hep 3B2; settings: 120 h
Outline: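 MTT assay after 5 day continuous exposure. GI50, TGI and LC50 calculated from the MTT data. Means ± SD of at least three independent experiments; coefficients of variation 10-20%. Compounds used as tri(methanesulfonate) salts.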

HCT-116 [2] = test: Antitumor activity against human HCT116 cells expressing wild type p53; assay type: functional; settings: read-out: LC50 (the source's name)
Outline: (§3)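 Compounds tested as tri(methanesulfonate) salts, soluble in water and dilute buffers. Human tumour cells carrying wild-type or mutated p53 were exposed for 5 days, and viability was read by MTT assay. GI50, TGI and LC50 were calculated from the MTT data. Values are means ± SD of at least three independent experiments, with coefficients of variation of 10–20%.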

COLO 205 = test: Antitumor activity against human Colo205 cells expressing mutated p53; assay type: functional, cell-based; outline: as §3
ASPC1 = test: Antitumor activity against p53 null human ASPC1 cells; assay type: functional, cell-based
HCT-116 [3] = test: Cell cycle arrest in HCT116 cells assessed as accumulation at Sub G1 phase at 50 nM after 72 hrs; assay type: functional, Homo sapiens
Outline: (§4)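 HCT116 cells exposed to 50 nM drug for 72 h, then cell-cycle distribution analysed. Sub-G1, G1, S and G2/M fractions reported as percent of cells, with untreated control cells for comparison.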

HCT-116 [4] = test: Cell cycle arrest in HCT116 cells assessed as accumulation at G1 phase at 50 nM after 72 hrs; assay type: functional, Homo sapiens; outline: as §4
HCT-116 [5] = test: Cell cycle arrest in HCT116 cells assessed as accumulation at G2/M phase at 50 nM after 72 hrs; assay type: functional, Homo sapiens; outline: as §4
[6] = Drug level in NCR nu/nu mouse plasma at 20 mg/kg, iv after 8 hrs; assay type: ADME, organism-based; parameters: dose 20 mg/kg, route intravenous
Outline: (§5)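 Single i.v. dose of 20 mg/kg to ncr nu/nu mice and an F344 rat. Plasma concentrations followed over time and fitted by nonlinear regression to give distribution and elimination phases, AUC and apparent volumes of distribution. Detection limit 50 nM.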

[7] = Drug level in F344 rat plasma at 20 mg/kg, iv after 4 hrs; assay type: ADME, organism-based; parameters: dose 20 mg/kg, route intravenous; outline: as §5
[8] = Apparent volume of distribution in NCR nu/nu mouse at 20 mg/kg, iv; assay type: ADME, organism-based; parameters: dose 20 mg/kg, route intravenous; settings: in vivo; outline: as §5
HCT-116 [9] = test: Inhibition of tumor growth in HCT116 cells xenografted in nu/nu mouse; assay type: functional, Homo sapiens
Outline: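 HCT116 xenografts in mice; compound given i.v. on a Q3Dx4 schedule, starting when tumours reached 62 mm3. Tumour growth inhibition measured.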

[10] = Antitumor activity against human HL60 (TB) cells after 48 hrs; assay type: functional, HL-60(TB); settings: HL-60, 48 h; outline: as §2
RPMI-8226 = test: Antitumor activity against human RPMI-8226 cells after 48 hrs; assay type: functional; settings: RPMI-8226, 48 h; outline: as §2
SR = test: Antitumor activity against human SR cells after 48 hrs; assay type: functional; outline: as §1
NCI-H23 = test: Antitumor activity against human NCI-H23 cells after 48 hrs; assay type: functional; settings: NCI-H23, 48 h; outline: as §2
HCC 2998 = test: Antitumor activity against human HCC2998 cells after 48 hrs; assay type: functional; settings: HCC 2998, 48 h; outline: as §2
HCT-116 [11] = test: Antitumor activity against human HCT116 cells after 48 hrs; assay type: functional; settings: HCT-116, 48 h; outline: as §2
HT-29 = test: Antitumor activity against human HT29 cells after 48 hrs; assay type: functional; settings: HT-29, 48 h; outline: as §2
KM12 = test: Antitumor activity against human KM12 cells after 48 hrs; assay type: functional; settings: KM12, 48 h; outline: as §2
SF-295 = test: Antitumor activity against human SF295 cells after 48 hrs; assay type: functional; settings: SF-295, 48 h; outline: as §2
SF-539 = test: Antitumor activity against human SF539 cells after 48 hrs; assay type: functional; settings: SF-539, 48 h; outline: as §2
SNB-19 = test: Antitumor activity against human SNB19 cells after 48 hrs; assay type: functional; settings: SNB-19, 48 h; outline: as §2
OVCAR-5 = test: Antitumor activity against human OVCAR5 cells after 48 hrs; assay type: functional; settings: OVCAR-5, 48 h; outline: as §2
CAKI-1 = test: Antitumor activity against human CAKI-1 cells after 48 hrs; assay type: functional; settings: CAKI-1, 48 h; outline: as §2
UO-31 = test: Antitumor activity against human UO31 cells after 48 hrs; assay type: functional; settings: UO-31, 48 h; outline: as §1
DU-145 = test: Antitumor activity against human DU145 cells after 48 hrs; assay type: functional; settings: DU-145, 48 h; outline: as §2
NCI = test: Antitumor activity against human NCI/ADR-RES cells after 48 hrs; assay type: functional; outline: as §2
[12] = Antitumor activity against human […] cells after 48 hrs; assay type: functional; outline: as §2
Hs-578T = test: Antitumor activity against human HS578T cells after 48 hrs; assay type: functional; outline: as §2
MDA-MB-435 = test: Antitumor activity against human MDA-MB-435 cells after 48 hrs; assay type: functional; settings: MDA-MB-435, 48 h; outline: as §2
BT-549 = test: Antitumor activity against human BT549 cells after 48 hrs; assay type: functional; settings: BT-549, 48 h; outline: as §2
[13] = read-out: Log LC50 (the source's name) (converted)

COc1ccc2c(c1)c(=O)c1c(NCCCN3CCN(CCCN4C(=O)c5cccc6cc([N+](=O)[O-])cc(c56)C4=O)CC3)ccc3ncn2c31.CS(=O)(=O)O
GI50 (U-251): 2.19 nM | CC50 (U-251; [13]): > 1000 nM | TGI (U-251; read-out: Log TGI (converted)): > 1000 nM | GI50 (Malme-3M): 6.03 nM | CC50 (Malme-3M; [13]): > 1000 nM | TGI (Malme-3M; read-out: Log TGI (converted)): 95.5 nM | GI50 (SK-MEL-5): 4.9 nM | CC50 (SK-MEL-5; [13]): 871 nM | TGI (SK-MEL-5; read-out: Log TGI (converted)): 43.6 nM | GI50 [1]: 2.5 nM | CC50 ([1]; read-out: LC50 (the source's name)): 50 nM | CC50 (HCT-116 [2]): 30 nM | IC50 (COLO 205): 80 nM | IC50 (ASPC1): 70 nM | Activity (HCT-116 [3]): 48% | Activity (HCT-116 [4]): 22.6% | Activity (HCT-116 [5]): 27.1% | concentration at 8 h [6]: 70 nM | concentration at 4 h [7]: 90 nM | Vd [8]: 57 L/kg | TGI (HCT-116 [9]): 59% | GI50 [10]: 0.159 nM | CC50 [10, 13]: > 1000 nM | GI50 (RPMI-8226): 4.07 nM | CC50 (RPMI-8226; [13]): > 1000 nM | TGI (RPMI-8226; read-out: Log TGI (converted)): > 1000 nM | GI50 (SR): < 0.1 nM | CC50 (SR; [13]): 17 nM | TGI (SR; read-out: Log TGI (converted)): < 0.1 nM | GI50 (NCI-H23): 20.4 nM | CC50 (NCI-H23; [13]): > 1000 nM | TGI (NCI-H23; read-out: Log TGI (converted)): > 1000 nM | GI50 (HCC 2998): 11.5 nM | CC50 (HCC 2998; [13]): > 1000 nM | TGI (HCC 2998; read-out: Log TGI (converted)): > 1000 nM | GI50 (HCT-116 [11]): 0.407 nM | CC50 (HCT-116 [11]; [13]): 214 nM | TGI (HCT-116 [11]; read-out: Log TGI (converted)): 15.1 nM | GI50 (HT-29): 2.75 nM | CC50 (HT-29; [13]): > 1000 nM | TGI (HT-29; read-out: Log TGI (converted)): 295 nM | GI50 (KM12): 4.37 nM | CC50 (KM12; [13]): > 1000 nM | TGI (KM12; read-out: Log TGI (converted)): 537 nM | GI50 (SF-295): 1 nM | CC50 (SF-295; [13]): > 1000 nM | TGI (SF-295; read-out: Log TGI (converted)): 79.4 nM | GI50 (SF-539): 2.75 nM | CC50 (SF-539; [13]): > 1000 nM | TGI (SF-539; read-out: Log TGI (converted)): 25.1 nM | GI50 (SNB-19): 8.51 nM | CC50 (SNB-19; [13]): > 1000 nM | TGI (SNB-19; read-out: Log TGI (converted)): > 1000 nM | GI50 (OVCAR-5): 339 nM | CC50 (OVCAR-5; [13]): > 1000 nM | TGI (OVCAR-5; read-out: Log TGI (converted)): > 1000 nM | GI50 (CAKI-1): 3.02 nM | CC50 (CAKI-1; [13]): > 1000 nM | TGI (CAKI-1; read-out: Log TGI (converted)): 40.7 nM | GI50 (UO-31): 2.69 nM | CC50 (UO-31; [13]): > 1000 nM | TGI (UO-31; read-out: Log TGI (converted)): 17.8 nM | GI50 (DU-145): 3.71 nM | CC50 (DU-145; [13]): > 1000 nM | TGI (DU-145; read-out: Log TGI (converted)): > 1000 nM | GI50 (NCI): 24 nM | CC50 (NCI; [13]): > 1000 nM | TGI (NCI; read-out: Log TGI (converted)): > 1000 nM | GI50 [12]: 4.79 nM | CC50 [12, 13]: > 1000 nM | TGI ([12]; read-out: Log TGI (converted)): > 1000 nM | GI50 (Hs-578T): 14.8 nM | CC50 (Hs-578T; [13]): > 1000 nM | TGI (Hs-578T; read-out: Log TGI (converted)): > 1000 nM | GI50 (MDA-MB-435): 7.41 nM | CC50 (MDA-MB-435; [13]): > 1000 nM | TGI (MDA-MB-435; read-out: Log TGI (converted)): > 1000 nM | GI50 (BT-549): 3.09 nM | CC50 (BT-549; [13]): > 1000 nM | TGI (BT-549; read-out: Log TGI (converted)): 53.7 nM
